For orientation: Ki means the equilibrium dissociation constant of an inhibitor or competing ligand from its target. As usually defined, the IC50 is the concentration that inhibits the measured activity by half. As a reminder, the inhibition is how much of the control response was suppressed.

This is an account of results in ChEMBL document CHEMBL3596098, “Insights into the interaction of negative allosteric modulators with the metabotropic glutamate receptor 5: discovery and computational modeling of a new series of ligands with nanomolar affinity” (Bioorg Med Chem, 2015).

The target of test [1] is Metabotropic glutamate receptor 5 (Rattus norvegicus, UniProt P31424). Nature of the test: Displacement of [3H]MPEP from mGluR5 receptor in Sprague-Dawley rat forebrain membrane after 60 mins by liquid scintillation spectrometry. A general note: In a radioligand displacement assay an active substance lowers the binding of a labelled ligand.
Chain of Metabotropic glutamate receptor 5 (Rattus norvegicus, UniProt P31424) (P31424 whole entry): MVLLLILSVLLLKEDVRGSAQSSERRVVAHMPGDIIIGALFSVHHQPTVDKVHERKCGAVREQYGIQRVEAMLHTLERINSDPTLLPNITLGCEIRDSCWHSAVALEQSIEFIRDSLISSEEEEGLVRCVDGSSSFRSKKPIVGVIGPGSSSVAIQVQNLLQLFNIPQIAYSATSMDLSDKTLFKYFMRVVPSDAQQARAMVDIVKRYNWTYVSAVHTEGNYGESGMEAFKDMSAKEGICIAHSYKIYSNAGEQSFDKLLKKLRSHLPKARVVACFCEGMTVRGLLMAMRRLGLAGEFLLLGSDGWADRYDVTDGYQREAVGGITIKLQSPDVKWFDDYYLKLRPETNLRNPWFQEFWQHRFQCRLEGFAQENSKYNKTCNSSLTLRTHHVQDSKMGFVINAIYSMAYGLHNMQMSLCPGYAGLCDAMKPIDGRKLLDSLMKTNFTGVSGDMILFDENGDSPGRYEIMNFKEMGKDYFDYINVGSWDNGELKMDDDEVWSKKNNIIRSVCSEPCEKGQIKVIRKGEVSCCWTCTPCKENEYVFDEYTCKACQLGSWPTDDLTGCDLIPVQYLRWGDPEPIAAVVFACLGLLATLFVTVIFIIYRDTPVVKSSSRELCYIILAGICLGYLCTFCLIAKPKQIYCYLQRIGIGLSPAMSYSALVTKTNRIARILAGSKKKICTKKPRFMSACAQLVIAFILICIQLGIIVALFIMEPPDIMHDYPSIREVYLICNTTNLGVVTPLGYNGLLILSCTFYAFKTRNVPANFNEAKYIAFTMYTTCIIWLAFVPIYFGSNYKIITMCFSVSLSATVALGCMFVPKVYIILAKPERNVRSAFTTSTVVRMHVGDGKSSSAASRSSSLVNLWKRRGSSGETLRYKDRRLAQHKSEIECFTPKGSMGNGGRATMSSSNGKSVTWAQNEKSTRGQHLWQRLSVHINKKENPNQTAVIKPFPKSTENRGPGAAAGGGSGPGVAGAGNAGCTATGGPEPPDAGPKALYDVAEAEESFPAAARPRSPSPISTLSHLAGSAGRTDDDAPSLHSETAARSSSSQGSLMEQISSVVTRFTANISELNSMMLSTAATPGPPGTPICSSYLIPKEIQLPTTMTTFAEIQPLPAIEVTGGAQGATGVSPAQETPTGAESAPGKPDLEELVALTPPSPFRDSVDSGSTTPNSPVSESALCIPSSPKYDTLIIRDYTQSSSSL
Test [2] concerns the target T1, Metabotropic glutamate receptor 5 (Homo sapiens, UniProt P41594). Nature of the test: Displacement of [3H]MPEP from human cloned mGluR5 receptor expressed in CHO-T-Rex cells after 60 mins by liquid scintillation spectrometry. The class given is cell-based.
Target sequence in this assay (P41594 whole entry): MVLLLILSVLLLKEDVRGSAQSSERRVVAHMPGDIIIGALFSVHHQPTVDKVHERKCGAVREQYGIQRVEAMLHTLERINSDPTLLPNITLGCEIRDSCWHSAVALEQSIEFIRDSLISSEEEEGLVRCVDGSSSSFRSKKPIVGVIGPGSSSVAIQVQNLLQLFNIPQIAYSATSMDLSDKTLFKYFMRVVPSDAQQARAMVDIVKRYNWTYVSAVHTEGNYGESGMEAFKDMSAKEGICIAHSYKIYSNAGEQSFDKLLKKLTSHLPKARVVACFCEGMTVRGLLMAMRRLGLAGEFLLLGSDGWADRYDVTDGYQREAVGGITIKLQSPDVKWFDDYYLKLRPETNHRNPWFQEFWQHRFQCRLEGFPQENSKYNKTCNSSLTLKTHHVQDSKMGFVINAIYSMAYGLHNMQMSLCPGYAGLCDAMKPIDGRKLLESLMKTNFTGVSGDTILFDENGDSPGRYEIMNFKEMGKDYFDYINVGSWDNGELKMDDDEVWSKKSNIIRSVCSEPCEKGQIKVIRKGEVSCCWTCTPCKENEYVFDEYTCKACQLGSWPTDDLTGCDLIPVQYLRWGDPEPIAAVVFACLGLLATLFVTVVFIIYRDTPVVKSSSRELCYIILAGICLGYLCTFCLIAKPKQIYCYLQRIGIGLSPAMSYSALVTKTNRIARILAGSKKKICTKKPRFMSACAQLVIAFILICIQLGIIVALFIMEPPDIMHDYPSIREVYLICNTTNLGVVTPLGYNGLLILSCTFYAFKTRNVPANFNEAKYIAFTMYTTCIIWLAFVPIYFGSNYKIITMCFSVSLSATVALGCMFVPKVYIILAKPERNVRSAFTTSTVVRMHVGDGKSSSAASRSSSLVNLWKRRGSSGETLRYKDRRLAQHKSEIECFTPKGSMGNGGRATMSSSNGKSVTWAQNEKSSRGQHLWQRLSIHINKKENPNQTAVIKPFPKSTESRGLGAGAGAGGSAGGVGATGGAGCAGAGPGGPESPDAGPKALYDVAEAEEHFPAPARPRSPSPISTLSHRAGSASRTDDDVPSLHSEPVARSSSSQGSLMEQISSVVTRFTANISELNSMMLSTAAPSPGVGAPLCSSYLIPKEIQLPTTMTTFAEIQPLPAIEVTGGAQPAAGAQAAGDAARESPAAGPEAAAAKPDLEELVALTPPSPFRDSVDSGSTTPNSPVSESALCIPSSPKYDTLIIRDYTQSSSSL
Test [3] concerns the target T1, Metabotropic glutamate receptor 5. Nature of the test: Negative allosteric modulatory activity at human cloned mGluR5 receptor expressed in CHO-T-Rex cells assessed as inhibiton of quisqualate-induced calcium mobilization treated 10 mins prior to agonist application by fluorescence analysis. The class given is functional, cell-based. The essentials:
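CHO T-REx cells expressing human mGlu5, induced 18 h with 3 ng/mL tetracycline and seeded at 80,000 cells/well. Loaded 1 h at 37 °C with 2 µM Fluo-4/AM in HBSS with 20 mM HEPES and 2.5 mM probenecid, then washed. Compound (0.5% DMSO final) added 10 min before quisqualate at its daily EC80. Peak minus basal fluorescence read every 1.5 s for 60 s.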
On the technique in general: Calcium flux is commonly read through the fluorescence of an indicator in the cells.
Target sequence in this assay (P41594 whole entry): as above

In test [4] the target is T2, Metabotropic glutamate receptor 1 (Rattus norvegicus, UniProt P23385). Nature of the test: Displacement of [3H]R214127 from rat cloned mGluR1 receptor expressed in CHO-T-Rex cells after 30 mins by liquid scintillation spectrometry. It counts as cell-based. The essentials: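 CHO T-REx cells stably expressing rat mGlu1, derepressed by 1 µg/mL tetracycline for 18 h. Nonspecific binding with 1 µM R214127. Filtration, scintillation counting. Ki by Cheng-Prusoff.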
T2 sequence (P23385 whole entry): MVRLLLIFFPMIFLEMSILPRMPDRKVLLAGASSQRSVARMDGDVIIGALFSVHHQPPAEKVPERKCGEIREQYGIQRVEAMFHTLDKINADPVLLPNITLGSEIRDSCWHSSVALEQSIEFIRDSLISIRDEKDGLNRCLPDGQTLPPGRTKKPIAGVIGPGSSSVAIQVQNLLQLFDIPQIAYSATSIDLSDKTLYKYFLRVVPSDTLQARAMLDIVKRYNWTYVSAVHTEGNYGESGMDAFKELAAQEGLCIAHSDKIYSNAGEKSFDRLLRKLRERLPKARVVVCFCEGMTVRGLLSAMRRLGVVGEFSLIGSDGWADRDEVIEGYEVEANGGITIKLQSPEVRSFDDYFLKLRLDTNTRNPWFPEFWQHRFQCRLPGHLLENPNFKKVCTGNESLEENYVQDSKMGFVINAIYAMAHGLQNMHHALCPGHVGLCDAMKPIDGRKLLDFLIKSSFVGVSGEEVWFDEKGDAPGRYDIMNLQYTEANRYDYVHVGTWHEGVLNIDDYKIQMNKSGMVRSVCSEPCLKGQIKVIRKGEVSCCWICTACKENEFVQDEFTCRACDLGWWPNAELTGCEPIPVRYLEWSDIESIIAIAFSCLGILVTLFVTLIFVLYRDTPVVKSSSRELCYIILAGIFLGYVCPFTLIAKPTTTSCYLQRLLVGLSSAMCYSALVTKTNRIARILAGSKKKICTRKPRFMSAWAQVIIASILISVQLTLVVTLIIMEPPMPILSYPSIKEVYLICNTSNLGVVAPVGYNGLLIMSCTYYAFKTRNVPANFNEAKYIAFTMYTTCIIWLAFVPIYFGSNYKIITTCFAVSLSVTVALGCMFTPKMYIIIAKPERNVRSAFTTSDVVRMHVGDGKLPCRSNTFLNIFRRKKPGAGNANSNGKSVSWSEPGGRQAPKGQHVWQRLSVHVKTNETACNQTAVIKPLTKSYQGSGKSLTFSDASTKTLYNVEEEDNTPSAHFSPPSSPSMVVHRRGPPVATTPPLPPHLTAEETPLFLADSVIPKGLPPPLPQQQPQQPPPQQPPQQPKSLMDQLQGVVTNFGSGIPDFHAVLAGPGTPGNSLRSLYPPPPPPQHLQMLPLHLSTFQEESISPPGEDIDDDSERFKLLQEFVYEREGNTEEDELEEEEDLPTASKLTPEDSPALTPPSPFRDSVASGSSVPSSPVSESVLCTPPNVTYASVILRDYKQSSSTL

Test [5] has as its target T2, Metabotropic glutamate receptor 1. The test is described as follows: Negative allosteric modulatory activity at rat cloned mGluR1 receptor expressed in CHO-T-Rex cells assessed as inhibiton of quisqualate-induced calcium mobilization treated 10 mins prior to agonist application by fluorescence analysis. The class given is functional, cell-based. Put shortly:
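CHO T-REx cells expressing rat mGlu1, induced 18 h with 10 ng/mL tetracycline and seeded at 80,000 cells/well. Loaded with 2 µM Fluo-4/AM (1 h, 37 °C, HBSS/HEPES/probenecid), then washed. Compound (0.5% DMSO final) given 10 min before quisqualate at its daily EC80. Peak minus basal fluorescence recorded over 60 s. Three independent experiments.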

Test [6] addresses T1, Metabotropic glutamate receptor 5. Nature of the test: Non-competitive antagonist activity at human cloned mGluR5 receptor expressed in CHO-T-Rex cells assessed as inhibiton of quisqualate-induced calcium mobilization at 0.3 nM treated 10 mins prior to agonist application by fluorescence analysis. The class given is functional, cell-based.
Target sequence in this assay (P41594 21-1212 limits assumed): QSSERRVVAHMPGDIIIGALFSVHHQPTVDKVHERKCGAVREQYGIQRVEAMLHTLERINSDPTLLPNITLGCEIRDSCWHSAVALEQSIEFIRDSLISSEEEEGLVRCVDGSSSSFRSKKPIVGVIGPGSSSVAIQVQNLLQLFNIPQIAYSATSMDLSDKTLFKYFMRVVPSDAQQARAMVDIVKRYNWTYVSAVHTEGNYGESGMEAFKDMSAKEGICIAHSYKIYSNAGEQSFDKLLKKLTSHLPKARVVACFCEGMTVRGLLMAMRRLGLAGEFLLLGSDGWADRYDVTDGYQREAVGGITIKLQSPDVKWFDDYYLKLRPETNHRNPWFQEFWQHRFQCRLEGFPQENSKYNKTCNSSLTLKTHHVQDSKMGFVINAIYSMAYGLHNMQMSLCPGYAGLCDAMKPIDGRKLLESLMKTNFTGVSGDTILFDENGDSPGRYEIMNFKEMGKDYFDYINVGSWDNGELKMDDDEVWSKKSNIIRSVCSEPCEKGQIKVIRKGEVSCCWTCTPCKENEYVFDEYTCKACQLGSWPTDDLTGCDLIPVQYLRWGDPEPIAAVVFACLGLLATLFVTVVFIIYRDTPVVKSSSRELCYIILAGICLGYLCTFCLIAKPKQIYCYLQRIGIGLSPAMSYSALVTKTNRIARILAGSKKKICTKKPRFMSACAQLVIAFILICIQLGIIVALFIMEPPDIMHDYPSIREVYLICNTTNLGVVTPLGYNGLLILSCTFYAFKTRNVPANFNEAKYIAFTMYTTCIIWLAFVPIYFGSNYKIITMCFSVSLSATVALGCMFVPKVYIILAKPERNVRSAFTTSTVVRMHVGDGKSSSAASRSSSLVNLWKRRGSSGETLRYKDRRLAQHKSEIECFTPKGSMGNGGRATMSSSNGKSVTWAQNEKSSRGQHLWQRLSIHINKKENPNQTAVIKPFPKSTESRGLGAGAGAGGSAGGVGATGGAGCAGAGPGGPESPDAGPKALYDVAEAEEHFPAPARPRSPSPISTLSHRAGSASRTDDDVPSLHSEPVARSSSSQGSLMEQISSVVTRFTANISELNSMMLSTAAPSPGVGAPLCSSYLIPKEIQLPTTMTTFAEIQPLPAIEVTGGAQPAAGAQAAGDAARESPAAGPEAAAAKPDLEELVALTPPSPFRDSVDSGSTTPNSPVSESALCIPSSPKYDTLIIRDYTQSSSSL

A value given as a limit tells only on which side of the number the result lay.

For the molecule `Cc1cccc(C#CC=C2CCN(c3ccccc3[N+](=O)[O-])CC2)n1`, the Ki amounted to 0.2 nM in test [1], 0.3 nM in test [2] and 70.7 nM in test [4]. Further, the results for the IC50 in test [3] and in test [5] were 10.4 nM and 551 nM, respectively.

On to `N#Cc1cc(Cl)cc(C#CC=C2CCN(c3ncccc3[N+](=O)[O-])CC2)c1`, for which the figures for the inhibition constant (Ki) in test [2] and in test [4] were 283 nM and greater than 1000 nM, respectively.

For the molecule `Cc1cccc(C#CC=C2CCN(c3ncccc3[N+](=O)[O-])CC2)c1`, the Ki in test [1] came out at 0.4 nM; in test [2], 0.3 nM; in test [4] it was 18.6 nM. The IC50 in test [3] is 1.8 nM; in test [5], 543 nM.

Consider `Cc1nc(C#Cc2ccc(-c3cccnc3)nc2)cs1`, for which the Ki in test [4] was greater than 10000 nM.

With `CN1CC(=O)N=C1NC(=O)Nc1cccc(Cl)c1` [FENOBAM ANHYDROUS], the Ki in test [1] amounted to 313 nM; in test [2], 162 nM. Further, the IC50 in test [3] came out at 36.3 nM.

On to `Cc1ccc([N+](=O)[O-])c(N2CCC(=CC#Cc3ccc(C#N)cn3)CC2)n1`, for which the inhibition constant Ki in test [1] came out at 0.4 nM; in test [2], 0.3 nM; in test [4], 190 nM. The half-maximal inhibitory concentration (IC50) in test [3] turned out to be 1.3 nM.

For the molecule `Cc1cccc(C#CC=C2CCN(c3ncccc3[N+](=O)[O-])CC2)n1`, the results for the Ki in test [1], in test [2] and in test [4] were 0.03 nM, 0.5 nM and 184 nM, respectively. In addition, the IC50 turned out to be 0.8 nM in test [3] and 448 nM in test [5]. Besides, the inhibition in test [6] came out at 50%.

`O=C(c1ccc(-c2ccccc2)cc1)N1CCN(c2ncccc2[N+](=O)[O-])CC1`: the values for the Ki in test [1] and in test [2] were greater than 1000 nM and greater than 10000 nM, respectively.

As to `Cc1cccc(C#CC=C2CCN(c3ncc(-c4ccccc4)cc3C#N)CC2)n1`, the Ki stood at 2.9 nM in test [1], 0.5 nM in test [2] and 443 nM in test [4]. Besides, in test [3], the half-inhibitory concentration (IC50) was 9.7 nM.

`O=C(c1cnc2ccccc2n1)N1CCN(c2ncccc2[N+](=O)[O-])CC1`: the Ki in test [1] is greater than 1000 nM; in test [2] it was greater than 10000 nM.

As to `Cc1cccc(C#CC=C2CCN(c3ccccc3)CC2)n1`, the values for the inhibitory constant (Ki) in test [1] and in test [2] were 92 nM and 29.2 nM, respectively. Also, the IC50 in test [3] is 55 nM.

Regarding `O=[N+]([O-])c1cccnc1N1CCC(=CC#Cc2ccccc2)CC1`, the figures for the Ki in test [1], in test [2] and in test [4] were 0.6 nM, 0.4 nM and 4.8 nM, respectively. Besides, the values for the half-maximal inhibitory concentration (IC50) in test [3] and in test [5] were 2.8 nM and 39.3 nM, respectively.

On to `O=C(C#Cc1ccccc1)N1CCN(c2ncccc2[N+](=O)[O-])CC1`, for which the values for the inhibition constant (Ki) in test [1], in test [2] and in test [4] were 0.6 nM, 0.5 nM and 96.8 nM, respectively. The 50% inhibitory concentration (IC50) was found to be 0.9 nM in test [3] and 271 nM in test [5].

Take `O=[N+]([O-])c1cccnc1N1CCC(=CC#Cc2cccc(Cl)c2)CC1`: the figures for the Ki in test [1], in test [2] and in test [4] were 0.4 nM, 0.5 nM and 18.6 nM, respectively. Besides, the concentration for half-maximal inhibition (IC50) came out at 3.8 nM in test [3] and 1340 nM in test [5].

As for `O=[N+]([O-])c1cccnc1N1CCC(=CC#Cc2ccccn2)CC1`, the inhibition constant Ki was determined as 0.1 nM in test [1], 0.3 nM in test [2] and 39.1 nM in test [4]. Further, the half-inhibitory concentration (IC50) in test [3] turned out to be 0.4 nM; in test [5] it was 207 nM.

In the case of `Cc1cccc(C#Cc2ccccc2)n1`, the Ki in test [4] was greater than 10000 nM.

As to `Cc1nc(C#Cc2cccnc2)cs1`, the inhibitory constant (Ki) in test [4] is greater than 10000 nM.

As for `C=Cc1ccc([N+](=O)[O-])c(N2CCN(C(=O)C#Cc3ccccc3)CC2)n1`, the Ki is 1.3 nM in test [1] and 54.2 nM in test [4]. In test [3], the IC50 was 42 nM.

Take `Cc1ccc([N+](=O)[O-])c(N2CCN(C(=O)c3cccc(-c4ccccc4)c3)CC2)n1`: the inhibitory constant (Ki) in test [1] and in test [2] was greater than 10000 nM throughout.

In test [2], `CC1(C)CN(c2ccc(C#CC=C3CCN(c4ncccc4[N+](=O)[O-])CC3)cc2)C1=O` showed a Ki greater than 1000 nM.

On to `Cc1cccc(C#C/C=C2/CCCN(c3nc(C)ccc3[N+](=O)[O-])C2)n1`, for which the Ki in test [2] was 264 nM; in test [4], greater than 1000 nM.

For `O=[N+]([O-])c1cccnc1N1CCN(CC#Cc2ccccc2)CC1`, the results for the Ki in test [1], in test [2] and in test [4] were 117 nM, 60.7 nM and greater than 1000 nM, respectively.

As for `O=C(C#Cc1ccccc1)N1CCN(c2ccccc2[N+](=O)[O-])CC1`, the Ki in test [1] is 1.8 nM; in test [2], 0.4 nM; in test [4], 69.3 nM.

`O=C(c1ccccc1-c1ccccc1)N1CCN(c2ncccc2[N+](=O)[O-])CC1`: the Ki in test [1] and in test [2] was greater than 10000 nM in each case.
